Measurements as given in publication PMC3312318 (Biochemistry, 2012).
One block for each molecule: values may come before it. Ends that are not written are not given here. Oregon Green 488 = Oregon Green 488 fluorophore

Key:
[1] = tested on: PICK1 PDZ domain; settings: in words, ref [39], cited from earlier work
[2] = tested on: PKCα; assay: In vitro phosphorylation by PKCα; type: biochemical; settings: in words
Method in brief: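 About 3 μg of purified untagged PICK1 variant was mixed with reaction buffer (Tris pH 7.5, MgCl2, CaCl2), PKC lipid activator, 10 ng PKCα and 2 μCi [γ-32P]ATP, then incubated 30 min at 30 °C. Reactions were stopped on ice with SDS loading buffer and run on SDS-PAGE. 32P and Coomassie bands were quantified, and the phosphorylation/protein density ratio was expressed relative to WT (100%). Mean ± SE, 3–5 experiments.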

[3] = tested on: PKCα; assay: In vitro phosphorylation by PKCα after preincubation with lipid vesicles; type: biochemical; settings: with vs without vesicles
Method in brief: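 Purified untagged PICK1 (~3 μg) was preincubated 30 min on ice with 3 μg Folch fraction type I vesicles extruded to 100 nm, or without vesicles. It was then phosphorylated with 10 ng PKCα, PKC lipid activator, Mg2+/Ca2+ Tris reaction buffer (pH 7.5) and 2 μCi [γ-32P]ATP for 30 min at 30 °C. Read-out was 32P band density over Coomassie protein density.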

[4] = molecular target: T1, PICK1 S77A, rat (rat, UniProt Q9EP80 1-416, S77A); assay: fluorescence polarisation
[5] = molecular target: T2, PICK1 S77D, rat (phosphomimic) (rat, UniProt Q9EP80 1-416, S77D); assay: fluorescence polarisation
[6] = molecular target: T3, PICK1 WT (protein interacting with C-kinase 1), rat (rat, UniProt Q9EP80 1-416); assay: fluorescence polarisation
[7] = molecular target: T1, PICK1 S77A, rat; assay: fluorescence polarisation; remark: listed apart in the source
[8] = molecular target: T2, PICK1 S77D, rat (phosphomimic); assay: fluorescence polarisation; remark: listed apart in the source
[9] = molecular target: T3, PICK1 WT (protein interacting with …); assay: fluorescence polarisation; remark: listed apart in the source

T3 sequence (Q9EP80 whole entry): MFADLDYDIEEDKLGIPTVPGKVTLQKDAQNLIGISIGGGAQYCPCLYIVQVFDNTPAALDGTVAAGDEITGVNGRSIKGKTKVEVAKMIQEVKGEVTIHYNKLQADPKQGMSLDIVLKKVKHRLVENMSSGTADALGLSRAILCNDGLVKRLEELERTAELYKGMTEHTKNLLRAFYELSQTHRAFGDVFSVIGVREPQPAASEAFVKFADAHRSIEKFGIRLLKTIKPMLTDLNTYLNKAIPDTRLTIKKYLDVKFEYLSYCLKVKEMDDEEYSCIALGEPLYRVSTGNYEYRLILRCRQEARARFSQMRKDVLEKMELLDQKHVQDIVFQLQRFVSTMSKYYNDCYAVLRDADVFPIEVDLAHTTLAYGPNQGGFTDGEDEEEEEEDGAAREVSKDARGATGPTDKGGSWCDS
T2 sequence (Q9EP80 whole entry S77D): as the sequence (Q9EP80 whole entry) above, with S77D counted along it
T1 sequence (Q9EP80 whole entry S77A): as the sequence (Q9EP80 whole entry) above, with S77A counted along it

Molecule: EVRQFTLRHWLKD [DAT C13 V to D]
- interaction with the PICK1 PDZ domain ([1]; last residue changed to aspartate): disrupts the interaction with the PICK1 PDZ domain

Molecule: OrG DAT C13: DAT C13 with an additional N-terminal cysteine residue coupled to the fluorophore Oregon Green 488 (C(Oregon Green 488)EVRQFTLRHWLKV)
- affinity for the PICK1 PDZ domain [1]: highest affinity reported for the PICK1 PDZ domain

Molecule: PICK1 A87L: PICK1 mutant (A87L) that cannot accommodate a peptide in the PDZ binding pocket
- PKCα phosphorylation compared with PICK1 WT ([2]; n=3-5): phosphorylated to the same level as WT

Molecule: PICK1 WT: purified rat PICK1, cleaved from GST with thrombin
- fold increase in phosphorylation on addition of lipid vesicles [3]: approximately 10 fold
- PKCα in vitro phosphorylation ([2]; SDS-PAGE, 32P autoradiography, n=3): PICK1 is a substrate for PKCα

B3: DAT C13 (13 C-terminal residues of the human dopamine transporter) (peptide)
peptide: EVRQFTLRHWLKV
- Ki [7]: 1.5 µM
- Ki [8]: 1.1 µM
- Ki [9]: 1.05 µM

Second part, the molecule after the results:

- binding result [4]: binds
- binding result [5]: binds
- binding result [6]: binds
B1: OrG DAT C13 (DAT C13 with an additional N-terminal cysteine coupled to Oregon Green 488) (peptide)
peptide: C(Oregon Green 488)EVRQFTLRHWLKV

- Ki [7]: 28 µM
- Ki [8]: 29 µM
- Ki [9]: 49 µM
B2: PKCα C13 (13 C-terminal residues of human protein kinase Cα) (peptide)
peptide: NPQFVHPILQSAV

- Ki [7]: 9.8 µM
- Ki [8]: 8.8 µM
- Ki [9]: 7.6 µM
B4: GluA2 C13 (13 C-terminal residues of human GluA2) (peptide)
peptide: EGYNVYGIESVKI
